Assay results taken from ChEMBL document CHEMBL4177582, “Modifications of flexible nonyl chain and nucleobase head group of (+)-erythro-9-(2's-hydroxy-3's-nonyl)adenine [(+)-EHNA] as adenosine deaminase inhibitors” (Bioorg Med Chem, 2017).

Experiments:
[1] = Drug metabolism in rat liver microsomes assessed as drug recovery pre-incubated at 37 degC for 5 mins measured after 30 mins in absence of NADPH by LC/MS/MS method; format: ADME, microsome; conditions: read-out: Drug recovery
[2] = Drug metabolism in human liver microsomes assessed as drug recovery pre-incubated at 37 degC for 5 mins before NADPH addition and measured after 30 mins by LC/MS/MS method; format: ADME, microsome; conditions: read-out: Drug recovery
[3] = Volume of distribution at steady state in Wistar rat at 1 mg/kg, iv after 0.25 to 24 hrs by LC/MS/MS method; format: ADME, organism-based; conditions: in vivo, read-out: Vdss
Summary of the method: (§1)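 Male Wistar rats were given a single intravenous dose. The vehicle was NMP 10%, PEG-300 15%, and 0.1M ammonium acetate buffer q.s. (pH 3). Plasma concentration–time profiles were used to derive AUC0-t, Vss, clearance (mL/min/kg) and t1/2.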

[4] = Drug metabolism in mouse liver microsomes assessed as drug recovery pre-incubated at 37 degC for 5 mins measured after 30 mins in absence of NADPH by LC/MS/MS method; format: ADME, microsome; conditions: read-out: Drug recovery
[5] = Half life in human liver microsomes pre-incubated at 37 degC for 5 mins before NADPH addition and measured after 30 mins by LC/MS/MS method; format: ADME, microsome
[6] = AUC (0 to t) in Wistar rat at 1 mg/kg, iv after 0.25 to 24 hrs by LC/MS/MS method; format: ADME, organism-based; design: dose 1 mg/kg, time 0.25-24 hr, route intravenous; conditions: in vivo; summary of the method: as §1
[7] = Half life in mouse liver microsomes pre-incubated at 37 degC for 5 mins before NADPH addition and measured after 30 mins by LC/MS/MS method; format: ADME, microsome
Adenosine deaminase = molecular target: T1, Adenosine deaminase (Bos taurus, UniProt P56658); experiment: Inhibition of bovine adenosine deaminase pre-incubated for 5 mins before adenosine addition; conditions: read-out: Ki
T1 sequence (P56658 whole entry): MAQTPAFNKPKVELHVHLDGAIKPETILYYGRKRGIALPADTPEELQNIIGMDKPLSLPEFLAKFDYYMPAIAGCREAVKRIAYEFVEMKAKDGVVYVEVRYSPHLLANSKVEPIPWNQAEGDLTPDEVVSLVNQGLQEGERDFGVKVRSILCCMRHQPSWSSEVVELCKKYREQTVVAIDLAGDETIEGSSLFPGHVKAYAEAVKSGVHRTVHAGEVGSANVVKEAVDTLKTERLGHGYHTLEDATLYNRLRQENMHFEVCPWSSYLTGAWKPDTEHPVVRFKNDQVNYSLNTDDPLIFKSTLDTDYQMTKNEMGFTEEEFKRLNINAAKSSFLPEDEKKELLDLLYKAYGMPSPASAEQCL

[8] = Drug metabolism in mouse liver microsomes assessed as metabolic turnover rate per 0.125 mg/ml protein pre-incubated at 37 degC for 5 mins before NADPH addition and measured after 30 mins by LC/MS/MS method; format: ADME, microsome; conditions: 0.5 h
[9] = Half life in rat liver microsomes pre-incubated at 37 degC for 5 mins before NADPH addition and measured after 30 mins by LC/MS/MS method; format: ADME, microsome
[10] = Drug metabolism in rat liver microsomes assessed as metabolic turnover rate per 0.125 mg/ml protein pre-incubated at 37 degC for 5 mins before NADPH addition and measured after 30 mins by LC/MS/MS method; format: ADME, microsome; conditions: 0.5 h
[11] = Clearance in Wistar rat at 1 mg/kg, iv after 0.25 to 24 hrs by LC/MS/MS method; format: ADME, organism-based; conditions: in vivo; summary of the method: as §1
[12] = Drug metabolism in human liver microsomes assessed as metabolic turnover rate per 0.125 mg/ml protein pre-incubated at 37 degC for 5 mins before NADPH addition and measured after 30 mins by LC/MS/MS method; format: ADME, microsome; conditions: 0.5 h
[13] = Drug metabolism in mouse liver microsomes assessed as drug recovery pre-incubated at 37 degC for 5 mins before NADPH addition and measured after 30 mins by LC/MS/MS method; format: ADME, microsome; conditions: read-out: Drug recovery
[14] = Drug metabolism in rat liver microsomes assessed as drug recovery pre-incubated at 37 degC for 5 mins before NADPH addition and measured after 30 mins by LC/MS/MS method; format: ADME, microsome; conditions: read-out: Drug recovery
[15] = Half life in Wistar rat at 1 mg/kg, iv after 0.25 to 24 hrs by LC/MS/MS method; format: ADME, organism-based; conditions: in vivo; summary of the method: as §1
[16] = Drug metabolism in human liver microsomes assessed as drug recovery pre-incubated at 37 degC for 5 mins measured after 30 mins in absence of NADPH by LC/MS/MS method; format: ADME, microsome; conditions: read-out: Drug recovery
[17] = Half life in Wistar rat at 3 mg/kg, iv after 0.25 to 24 hrs by LC/MS/MS method; format: ADME, organism-based; conditions: in vivo; summary of the method: as §1
[18] = AUC (0 to t) in Wistar rat at 3 mg/kg, iv after 0.25 to 24 hrs by LC/MS/MS method; format: ADME, organism-based; design: time upper 24 hr, dose 3 mg/kg, time lower 0.25 hr, route intravenous; conditions: in vivo; summary of the method: as §1
[19] = Clearance in Wistar rat at 3 mg/kg, iv after 0.25 to 24 hrs by LC/MS/MS method; format: ADME, organism-based; conditions: in vivo; summary of the method: as §1
[20] = Volume of distribution at steady state in Wistar rat at 3 mg/kg, iv after 0.25 to 24 hrs by LC/MS/MS method; format: ADME, organism-based; conditions: in vivo, read-out: Vdss; summary of the method: as §1
Rattus norvegicus [21] = experiment: Clearance in Wistar rat at 1 mg/kg, iv after 1 hr by LC/MS/MS method; format: ADME, organism-based; conditions: in vivo, BLD = below limit of detection; summary of the method: as §1
Rattus norvegicus [22] = experiment: Plasma concentration in Wistar rat at 1 mg/kg, iv after 1 hr by LC/MS/MS method; format: ADME, organism-based; conditions: in vivo, BLD = below limit of detection; summary of the method: as §1

Compound | remaining at 0.5 h [1] | remaining at 0.5 h [2] | remaining at 0.5 h [4] | half-life [5] | AUC(0-t) [6] | half-life [7] | Ki (Adenosine deaminase) | Drug metabolism [8] | half-life [9] | Drug metabolism [10] | Drug metabolism [12] | remaining at 0.5 h [13] | remaining at 0.5 h [14] | remaining at 0.5 h [16] | half-life [17] | AUC(0-t) [18] | clearance [19] | Vd [20] | also measured
C[C@H](O)[C@@H](CCc1cccc(C(F)(F)F)c1)n1cnc(C(N)=O)c1 | 92% | 79% | 93% | > 30 min | 1.42 µM·h | > 30 min | 5.9 nM | 0.04 nmol/min/mg | > 30 min | 0.04 nmol/min/mg | 0.06 nmol/min/mg | 89% | 87% | 94% | – | – | – | – | Vd [3]: 2 L/kg; clearance [11]: 33.3 mL/min/kg; half-life [15]: 56.4 min
C[C@H](O)[C@@H](CCc1cccc(C(F)(F)F)c1)n1cnc2c(N)ncnc21 | 91% | 80% | 89% | > 30 min | – | > 30 min | 1.1 nM | 0.08 nmol/min/mg | > 30 min | 0.04 nmol/min/mg | 0.06 nmol/min/mg | 74% | 86% | 95% | < 30 min | 1.61 µM·h | 85 mL/min/kg | 1.88 L/kg | –
C[C@H](O)[C@@H](CCc1ccc(C(F)(F)F)cc1)n1cnc2c(N)ncnc21 | 93% | 99% | 94% | > 30 min | – | > 30 min | 5.2 nM | 0.04 nmol/min/mg | > 30 min | < 0.04 nmol/min/mg | < 0.04 nmol/min/mg | 85% | 93% | 95% | 133 min | 2.21 µM·h | 59 mL/min/kg | 7.01 L/kg | –
CCCCCC[C@H]([C@H](C)O)n1cnc2c(N)ncnc21 [(+)-EHNA] | – | – | – | – | 0.35 µM·h | – | 2.2 nM | – | – | – | – | – | – | – | – | – | – | – | CL (Rattus norvegicus [21]): Bld; Cp (Rattus norvegicus [22]): Bld
